Measurements of several laboratories.
Compare with care: the assays were run in different laboratories.
P2RY14: P2Y purinoceptor 14 (P2RY14, Homo sapiens, UniProt Q15391)
Nuclear receptor subfamily 4 group A member 2: Nuclear receptor subfamily 4 group A member 2 (Homo sapiens, UniProt P43354)
CDKL1: Cyclin-dependent kinase-like 1 (CDKL1, Homo sapiens, UniProt Q00532)
IRAK4: Interleukin-1 receptor-associated kinase 4 (IRAK4, Homo sapiens, UniProt Q9NWZ3)

| Structure (SMILES) | target | assay | test system | setting | measurement | result |
| --- | --- | --- | --- | --- | --- | --- |
| Cc1ccc(OCC(=O)N[C@@H](Cc2c[nH]c3ccccc23)C(=O)OC(C)C)cc1 | P2RY14 | cAMP, antagonist | HEK293 | 0.1 µM | inhibition | 110% |
| O=C(O)CCc1nc(-c2ccccc2)c(-c2ccccc2)o1 | Nuclear receptor subfamily 4 group A member 2 | thermal stability, DSF | – | 100 µM | ΔTm | -0.6 °C |
| CNS(=O)(=O)c1ccc(Nc2ncc(C(F)(F)F)c(N3CCC[C@](C)(O)C3)n2)c(C)c1 | Serine/threonine-protein kinase ULK1 (ULK1, Homo sapiens, UniProt O75385) | binding, competition with immobilised ligand | – | 1 µM | remaining binding | 11% |
| CCCCC(=O)Nc1ccc(-c2ccc3ncn(CCC)c(=O)c3c2)cn1 | Ribosomal protein S6 kinase alpha-4, N-terminal kinase domain (RPS6KA4, Homo sapiens, UniProt O75676) | binding, competition with immobilised ligand | – | 0.5 µM | remaining binding | 89% |
| C1=C/COCc2cc(ccc2OCCN2CCCC2)Nc2nccc(n2)-c2cccc(c2)COC/1 | CDKL1 | binding | – | 0.1 µM | remaining binding | 89% |
| CCCCCCCC(=O)c1cc(OC)c(OC)c(OC)c1CC(=O)OCC | Nuclear receptor subfamily 4 group A member 2 | thermal stability, DSF | – | 100 µM | ΔTm | -1.02 °C |
| NC/C(=C\F)COc1cccc(Cn2c(=S)[nH]c(=O)c3[nH]cnc32)c1 | Eosinophil peroxidase (Homo sapiens, UniProt P11678) | enzyme activity, inhibitor | – | 10 µM | remaining activity | 90.7% |
| CC(C)OC(=O)[C@H](Cc1c[nH]c2ccccc12)NC(=O)c1cccs1 | P2RY14 | cAMP, antagonist | HEK293 | 0.1 µM | inhibition | 70.3% |
| COc1cccc2c(Nc3ccc4[nH]c(C(=O)N/N=C/c5ccc(SC)cc5)cc4c3)cc(C)nc12 | Nuclear receptor subfamily 4 group A member 2 | thermal stability, DSF | – | 100 µM | ΔTm | 0.02 °C |
| C#Cc1cc(-c2cc(Nc3nc(N[C@@H](C)c4ccc(F)cn4)ncc3Cl)n[nH]2)ccc1C=O | Tyrosine-protein kinase JAK3 (JAK3, Homo sapiens, UniProt P52333) | enzyme activity, inhibitor | – | 0.2 µM | inhibition | 82.1% |
| C[C@H](NC(=O)C(=O)Nc1ccccc1C(C)(C)C)C(=O)N[C@@H](CC(=O)O)C(=O)COc1c(F)c(F)cc(F)c1F | Caspase-1 (CASP1, Homo sapiens, UniProt P29466) | enzyme activity, inhibitor | – | – | kinact/KI | 2.42e+06 M⁻¹ s⁻¹ |
| O=C(N[C@@H](Cc1c[nH]c2ccccc12)C(=O)O)c1cccs1 | P2RY14 | cAMP, antagonist | HEK293 | 0.1 µM | inhibition | 68% |
| Cc1nc2c(Cl)cccn2c1NC(=O)c1ccc(-c2ccc(N(C)C)cc2)o1 | Nuclear receptor subfamily 4 group A member 2 | thermal stability, DSF | – | 100 µM | ΔTm | -1.88 °C |
| N#Cc1ccc(NC(=O)Nc2ccccc2)cc1 | TGF-beta receptor type-1 (TGFBR1, Homo sapiens, UniProt P36897) | cell-free assay, competition with immobilised ligand | – | 25 µM | remaining binding | 81% |
| CC(C)OC(=O)[C@H](Cc1c[nH]c2ccccc12)NC(=O)c1ccc2nccnc2c1 | P2RY14 | cAMP, antagonist | HEK293 | 0.1 µM | inhibition | 89.6% |
| C#Cc1cnc(Nc2ccnc(CO)c2)nc1Nc1ccccc1S(C)(=O)=NC#N (stereo not shown) | IRAK4 | enzyme activity, inhibitor, radiometric | – | 1 µM | remaining activity | 1.36% |
| O=C(COc1ccc(C(F)(F)F)cc1)N[C@@H](Cc1c[nH]c2ccccc12)C(=O)O | P2RY14 | cAMP, antagonist | HEK293 | 0.1 µM | inhibition | 34.8% |
| CCC(=O)NS(=O)(=O)c1ccc(-c2c(-c3ccccc3)noc2C)cc1 | Nuclear receptor subfamily 4 group A member 2 | thermal stability, DSF | – | 100 µM | ΔTm | -1.15 °C |
| CC(C)OC(=O)[C@H](Cc1c[nH]c2ccccc12)NC(=O)c1ccc2ccccc2n1 | P2RY14 | cAMP, antagonist | HEK293 | 0.1 µM | inhibition | 55.4% |
| Cc1cc(O)c(-c2ccc([C@@H](C)CN(C)C)cc2)c2c1[nH]c(=O)c1sccc12 | Microtubule-associated serine/threonine-protein kinase 4 (MAST4, Homo sapiens, UniProt O15021) | enzyme activity, inhibitor | – | 0.1 µM | inhibition | 2% |
| CCCCCCCCC(=O)c1cc(O)c(O)c(O)c1 | Nuclear receptor subfamily 4 group A member 2 | thermal stability, DSF | – | 100 µM | ΔTm | -2.52 °C |
| CCN1/C(=C/C(C)=O)Sc2ccc(F)cc21 | Corticotropin-releasing factor receptor 1 (CRHR1, Homo sapiens, UniProt P34998) | ligand displacement, radioligand | – | 10 µM | inhibition | 0% |
| COc1ccc2oc(-c3ccc4nc(N)oc4c3)c/c(=N\c3ccccc3NC(=O)CCN)c2c1 | CDKL1 | binding | – | 1 µM | remaining binding | 94% |
| CS(=O)(=NC#N)c1ccccc1Nc1nc(Nc2ccnc(CO)c2)ncc1Cl (stereo not shown) | IRAK4 | enzyme activity, inhibitor, radiometric | – | 1 µM | remaining activity | 4.68% |
| COC(=O)c1cn(C)c2ccc(-c3cccnc3)cc12 | Nuclear receptor subfamily 4 group A member 2 | thermal stability, DSF | – | 100 µM | ΔTm | -0.46 °C |
| CCOC(=O)[C@H](Cc1c[nH]c2ccccc12)NC(=O)COc1ccc(C)cc1 | P2RY14 | cAMP, antagonist | HEK293 | 0.1 µM | inhibition | -48.9% |
| COCCOCc1ccc(-c2cc3onc(-c4ccccc4)c3c(=O)n2C)cc1 | Nuclear receptor subfamily 4 group A member 2 | thermal stability, DSF | – | 100 µM | ΔTm | -0.54 °C |
| O=C(N[C@@H](Cc1c[nH]c2ccccc12)C(=O)O)c1c[nH]c2ccccc12 | P2RY14 | cAMP, antagonist | HEK293 | 0.1 µM | inhibition | 36.7% |
